Data published in ChEMBL document CHEMBL1914345 (Bioorg Med Chem Lett, 2011).

What was measured:
[1] = Inhibition of retinal rod CNGA1/CNGB1 expressed in Xenopus laevis oocytes assessed as blockade of cGMP-induced current at +50 mV holding potential by patch-clamp electrophysiology; type: cell-based; conditions: oocyte; read-out: Kd(app)
Summary of the method: (§1)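 Heteromeric retinal CNGA1 plus CNGB1 channels expressed in Xenopus laevis oocytes. Currents activated by 2 mM cGMP and recorded at both +50 and -50 mV. Apparent Kd taken by fitting current amplitudes to a single-binding-site block equation.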

[2] = Inhibition of retinal rod CNGA1/CNGB1 expressed in Xenopus laevis oocytes assessed as blockade of cGMP-induced current at -50 mV holding potential by patch-clamp electrophysiology; type: cell-based; conditions: oocyte; read-out: Kd(app); summary of the method: as §1
Oocyte [3] = assay: Ratio of 2-(dimethylamino)ethyl 4-(octylamino)benzoate Kd(app) to compound Kd(app) for retinal rod CNGA1/CNGB1 expressed in Xenopus laevis oocytes; type: cell-based
Oocyte [4] = assay: Ratio of tetracaine Kd(app) to compound Kd(app) for retinal rod CNGA1/CNGB1 expressed in Xenopus laevis oocytes; type: cell-based
[5] = Ratio of Kd(app) for sodium channel to Kd(app) for retinal rod CNGA1/CNGB1

Row | SMILES | Kd [1] [µM] | Kd [2] [µM] | Ratio (Oocyte [3]) | Ratio (Oocyte [4]) | Ratio [5]
1 | CCCCCCCCNc1ccc(C(=O)OCCN(C)C)cc1 | 0.8 | 1.72 | – | – | –
2 | CCCCCCCCNc1ccc(C(=O)OCCN(C)C)cc1Cl | 0.14 | 0.38 | 8 | 50 | –
3 | CCCCNc1ccc(C(=O)OCCN(C)C)cc1OC | 4.3 | 18.3 | – | – | –
4 | CCCCCCCCNc1ccc(C(=O)OCCN(C)C)cc1F | 0.2 | 0.75 | 8 | 50 | –
5 | CCCCCCCCNc1ccc(C(=O)OCCN(C)C)c(Cl)c1 | 0.1 | 0.22 | 8 | 50 | –
6 | CCCCNc1ccc(C(=O)OCCN(C)C)cc1C | 7.8 | 28.1 | – | – | –

Continued, values first:

Row | Kd [1] [µM] | Kd [2] [µM] | Ratio (Oocyte [3]) | Ratio (Oocyte [4]) | Ratio [5] | SMILES
7 | 8 | 12.6 | – | – | – | CCCCCCCCNc1ccc(C(=O)OCCN(C)C)cc1[N+](=O)[O-]
8 | 0.5 | 1.41 | – | – | – | CCCCCCCCNc1ccc(C(=O)OCCN(C)C)cc1C
9 | 1.25 | 3 | – | – | – | CCCCCCCCNc1ccc(C(=O)OCCN(C)C)cc1OC
10 | – | – | – | – | 100 | CCCCNc1ccc(C(=O)OCC[N+](C)(C)CCCNCCCN)cc1
11 | 3 | 12.8 | – | – | – | CCCCNc1ccc(C(=O)OCCN(C)C)cc1Cl
12 | 5.5 | 19.6 | – | – | – | CCCCNc1ccc(C(=O)OCCN(C)C)cc1[N+](=O)[O-]
13 | 0.14 | 0.24 | 8 | 50 | – | CCCCCCCCNc1ccc(C(=O)OCCN(C)C)cc1Br
